Test results taken from ChEMBL document CHEMBL4251752, “Integrated Strategy for Lead Optimization Based on Fragment Growing: The Diversity-Oriented-Target-Focused-Synthesis Approach” (J Med Chem, 2018).

What was measured:
[1] = molecular target: T1, Bromodomain-containing protein 4 (Homo sapiens, UniProt O60885); test: Inhibition of TEV cleavage site-fused-GST tagged BRD4(BD1) (unknown origin) using SGRGK(Ac)CGK(Ac)-GLGK(Ac)GGAK(Ac)RHRKVG-peptide after 3 hrs by HTRF assay
Procedure, shortened: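 GST-BRD4(BD1) purified on glutathione resin and by size exclusion; tetra-acetylated H4 peptide as ligand. Buffer 50 mM HEPES pH 7.5, 400 mM KF, 0.1% BSA, 0.5% DMSO final; 3 h at room temperature.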

[2] = molecular target: T1, Bromodomain-containing protein 4; test: Binding affinity to TEV cleavage site-fused-His-tagged BRD4(BD1) (unknown origin) by isothermal-titration calorimetry
Procedure, shortened: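 BRD4(BD1) with His-tag cleaved by TEV, DTT removed, dialysed into 10 mM HEPES pH 7.5, 150 mM NaCl; compounds diluted in the final dialysate. Reverse titration (protein in syringe, ligand in cell), 13 injections at 15 or 25 °C, in triplicate. Data fitted to a one-site model for KD and ΔH; ΔG and TΔS derived from these.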

[3] = molecular target: T1, Bromodomain-containing protein 4; test: Binding affinity to TEV cleavage site-fused-His-tagged BRD4(BD1) (unknown origin) assessed as change in melting temperature at 10 uM by RT-PCR based thermal shift assay
Procedure, shortened: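 His-tag removed by TEV cleavage before use; protein 2 μM final, compound 10 μM final (0.1% or 0.5% DMSO), thermal shift dye 1:1000, in 10 mM HEPES pH 7.5, 500 mM NaCl. After 1 min equilibration at 25 °C, heated 25–70 °C in 0.5 °C steps (25 s each); Tm from fluorescence melt curves, run in triplicate; ΔTm reported.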

IC50 [1] [nM] | Kd [2] [nM] | ΔTm [3] [°C] | Compound
2000 |  |  | CCn1cnc2c1c(=O)[nH]c(=O)n2Cc1ccc(CNS(=O)(=O)c2ccc3oncc3c2)cc1
501 | 410 | 3.38 | CCn1cnc2c1c(=O)[nH]c(=O)n2Cc1ccc(CNS(=O)(=O)c2cnn(-c3ccccc3)c2)cc1
5010 |  |  | CCn1cnc2c1c(=O)[nH]c(=O)n2Cc1ccc(CNS(=O)(=O)CCN2CCOCC2)cc1
 | 190 | 3.88 | CCn1cnc2c1c(=O)[nH]c(=O)n2Cc1ccc(CNS(=O)(=O)c2ccc3c(c2)CCCC(=O)N3)cc1
316 | 360 | 3.13 | CCn1cnc2c1c(=O)[nH]c(=O)n2Cc1ccc(CNS(=O)(=O)c2ccc(Oc3ccccc3)cc2)cc1
501 | 890 | 3.25 | CCn1cnc2c1c(=O)[nH]c(=O)n2Cc1ccc(CNS(=O)(=O)c2cccc(-c3ccccc3)c2)cc1
1580 |  |  | CCn1cnc2c1c(=O)[nH]c(=O)n2Cc1ccc(CNS(=O)(=O)CCc2ccccc2)cc1
794 | 540 | 2.63 | CCn1cnc2c1c(=O)[nH]c(=O)n2Cc1ccc(CNS(=O)(=O)c2ccc(OC)cc2)cc1
631 | 590 | 3.5 | CCn1cnc2c1c(=O)[nH]c(=O)n2Cc1ccc(CNS(=O)(=O)c2ccc(OCc3ccccc3)cc2)cc1
398 | 310 | 3 | CCn1cnc2c1c(=O)[nH]c(=O)n2Cc1ccc(CNS(=O)(=O)c2ccc3c(c2)CCC(=O)N3)cc1
1260 |  |  | CCn1cnc2c1c(=O)[nH]c(=O)n2Cc1ccc(CNS(=O)(=O)c2cc(-c3ccno3)ccc2C)cc1
25100 |  |  | CCn1cnc2c1c(=O)[nH]c(=O)n2Cc1ccc(CN)cc1
398 |  | 1.5 | CCn1cnc2c1c(=O)[nH]c(=O)n2Cc1ccc(CNS(=O)(=O)c2ccc(-c3ccccc3)cc2)cc1
794 | 860 | 2.13 | CCn1cnc2c1c(=O)[nH]c(=O)n2Cc1ccc(CNS(=O)(=O)c2ccc3c(c2)n(C)c(=O)n3C)cc1
631 | 770 | 3 | CCn1cnc2c1c(=O)[nH]c(=O)n2Cc1ccc(CNS(=O)(=O)c2ccc(C)cc2)cc1
